What was measured:
786-0 [1] = assay: Antiproliferative activity against human 786-0 cells assessed as inhibition of cell growth at 30 uM measured after 3 to 4 days by MTT assay relative to control; assay type: functional; conditions: time 3-4 day
Summary of the method: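 786-O cells (RPMI, 10% FCS) seeded at 5000 per well and left overnight. Compound was added at a single 30 µM concentration in 1% FCS medium (DMSO max. 0.2%). Cells grew 3–4 days at 37 °C, 5% CO₂, with no medium change, and were read by MTT. Percent inhibition is the mean of duplicates that differed by ≤10%.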

786-0 [2] = assay: Antiproliferative activity against human 786-0 cells assessed as inhibition of cell growth measured after 3 to 4 days by MTT assay; assay type: functional; conditions: time 3-4 day
Summary of the method: (§1)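 786-O or U937 cells grown in RPMI with 2 mM L-glutamine, 1% pen/strep and 10% FCS. Cells were seeded at 5000 per well and left overnight, then switched to 1% FCS medium containing compound or DMSO (max. 0.2% final). Growth ran 3–4 days at 37 °C in 5% CO₂ without medium change, followed by MTT read-out. GI50 is the mean ± SD of at least two independent experiments.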

U-937 = assay: Antiproliferative activity against human U-937 cells assessed as inhibition of cell growth measured after 3 to 4 days by MTT assay; assay type: functional; conditions: time 3-4 day; summary of the method: as §1
[3] = Antiproliferative activity against HEK293 cells assessed as inhibition of cell growth measured after 3 to 4 days by MTT assay; assay type: toxicity, cell-based; conditions: human, time 3-4 day
Summary of the method: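 HEK293 cells grown in DMEM with 2 mM L-glutamine, 1% pen/strep and 10% FCS. Cells were seeded at 5000 per well, left overnight, then given medium with 1% FCS plus compound or DMSO (max. 0.2% final). They were grown 3–4 days at 37 °C in 5% CO₂ with no medium change, and growth was read by MTT.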

[4] = biological target: Aurora kinase B (Homo sapiens) (UniProt Q96GD4); assay: Inhibition of human recombinant AURKB at 2 uM by Eurofins kinase assay relative to control
[5] = biological target: CDC7/DBF4 (Cell division cycle 7-related protein kinase/Activator of S phase kinase) (Homo sapiens) (UniProt Q9UBU7+O00311); assay: Inhibition of human recombinant GST tagged CDC7/DBF4 expressed in Baculovirus expression system at 2 uM by Eurofins kinase assay relative to control
Homo sapiens = species: Homo sapiens; assay: Inhibition of human recombinant GST tagged CDK1/cyclin B expressed in insect cells at 2 uM by Eurofins kinase assay relative to control
[6] = biological target: Dual specificity protein kinase CLK4 (Homo sapiens) (UniProt Q9HAZ1); assay: Inhibition of human recombinant CLK4 at 2 uM by Eurofins kinase assay relative to control
[7] = biological target: Dual specificity tyrosine-phosphorylation-regulated kinase 1A (Homo sapiens) (UniProt Q13627); assay: Inhibition of human DYRK1A at 2 uM by Eurofins kinase assay relative to control
[8] = biological target: Dual specificity tyrosine-phosphorylation-regulated kinase 1B (Homo sapiens) (UniProt Q9Y463); assay: Inhibition of human recombinant DYRK1B at 2 uM by Eurofins kinase assay relative to control
[9] = biological target: Dual specificity tyrosine-phosphorylation-regulated kinase 2 (Homo sapiens) (UniProt Q92630); assay: Inhibition of human DYRK2 at 2 uM by Eurofins kinase assay relative to control
[10] = biological target: Glycogen synthase kinase-3 beta (Homo sapiens) (UniProt P49841); assay: Inhibition of human recombinant GSK3B at 2 uM by Eurofins kinase assay relative to control
[11] = biological target: Homeodomain-interacting protein kinase 1 (Homo sapiens) (UniProt Q86Z02); assay: Inhibition of human recombinant HIPK1 at 2 uM by Eurofins kinase assay relative to control
[12] = biological target: Serine/threonine-protein kinase pim-1 (Homo sapiens) (UniProt P11309); assay: Inhibition of human recombinant PIM1 at 2 uM by Eurofins kinase assay relative to control
[13] = biological target: cAMP-dependent protein kinase catalytic subunit alpha (Homo sapiens) (UniProt P17612); assay: Inhibition of human recombinant PRKACA at 2 uM by Eurofins kinase assay relative to control
[14] = biological target: Proto-oncogene tyrosine-protein kinase Src (Homo sapiens) (UniProt P12931); assay: Inhibition of human recombinant SRC at 2 uM by Eurofins kinase assay relative to control
[15] = biological target: Serine/threonine-protein kinase 17A (Homo sapiens) (UniProt Q9UEE5); assay: Inhibition of human STK17A at 2 uM by Eurofins kinase assay relative to control
[16] = Upregulation of PARP cleavage in human U-937 cells by measuring signal 1 at 5 uM measured after 48 hrs by immunoblot analysis; assay type: functional
Summary of the method: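 U937 cells exposed to compound or DMSO for 48 h, then lysed in Laemmli buffer. Lysates were run on 8–16% gradient SDS-PAGE, semi-dry blotted to PVDF and probed for PARP. Detection used IR-fluorescent secondary antibodies. The cleaved/uncleaved PARP signal ratio was obtained by densitometry. Results are representative of two independent experiments.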

[17] = Upregulation of PARP cleavage in human U-937 cells by measuring signal 2 at 30 uM measured after 48 hrs by immunoblot analysis; assay type: functional
Summary of the method: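 U937 lymphoma cells grown in RPMI with 2 mM L-glutamine, 1 % pen/strep and 10 % FCS; exposed to compound or DMSO solvent control for 48 h. Total cellular proteins harvested and immunoblotted with an antibody against phosphorylated CK2-substrate motifs and for PARP. Read-out is the densitometric ratio of cleaved to uncleaved PARP signal. Representative of two independent experiments.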

[18] = biological target: Signal transducer and activator of transcription 3 (Homo sapiens) (UniProt P40763); assay: Inhibition of STAT3 phosphorylation in human 786-O cells at 6 uM measured after 48 hrs by immunoblot analysis relative to control
[19] = biological target: T1, Hsp90 co-chaperone Cdc37 (Homo sapiens) (UniProt Q16543); assay: Inhibition of CDC37 phosphorylation in human 786-O cells at 6 uM measured after 48 hrs by immunoblot analysis relative to control
T1 sequence (whole entry): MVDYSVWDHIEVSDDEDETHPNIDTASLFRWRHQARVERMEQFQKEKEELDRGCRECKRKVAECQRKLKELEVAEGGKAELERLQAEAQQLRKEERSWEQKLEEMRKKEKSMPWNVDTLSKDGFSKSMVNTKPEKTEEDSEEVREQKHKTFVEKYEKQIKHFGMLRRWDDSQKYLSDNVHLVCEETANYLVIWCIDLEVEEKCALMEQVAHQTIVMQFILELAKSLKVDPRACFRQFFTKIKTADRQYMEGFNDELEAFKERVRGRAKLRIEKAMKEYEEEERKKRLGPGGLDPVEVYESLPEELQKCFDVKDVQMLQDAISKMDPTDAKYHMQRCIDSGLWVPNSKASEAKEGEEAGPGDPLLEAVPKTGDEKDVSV

[20] = biological target: T1, Hsp90 co-chaperone Cdc37 (Homo sapiens); assay: Inhibition of CDC37 phosphorylation in human 786-O cells at 10 uM measured after 48 hrs by immunoblot analysis relative to control

Homeodomain-interacting protein kinase 1 (Homo sapiens), sequence (Q86Z02 whole entry, looked up): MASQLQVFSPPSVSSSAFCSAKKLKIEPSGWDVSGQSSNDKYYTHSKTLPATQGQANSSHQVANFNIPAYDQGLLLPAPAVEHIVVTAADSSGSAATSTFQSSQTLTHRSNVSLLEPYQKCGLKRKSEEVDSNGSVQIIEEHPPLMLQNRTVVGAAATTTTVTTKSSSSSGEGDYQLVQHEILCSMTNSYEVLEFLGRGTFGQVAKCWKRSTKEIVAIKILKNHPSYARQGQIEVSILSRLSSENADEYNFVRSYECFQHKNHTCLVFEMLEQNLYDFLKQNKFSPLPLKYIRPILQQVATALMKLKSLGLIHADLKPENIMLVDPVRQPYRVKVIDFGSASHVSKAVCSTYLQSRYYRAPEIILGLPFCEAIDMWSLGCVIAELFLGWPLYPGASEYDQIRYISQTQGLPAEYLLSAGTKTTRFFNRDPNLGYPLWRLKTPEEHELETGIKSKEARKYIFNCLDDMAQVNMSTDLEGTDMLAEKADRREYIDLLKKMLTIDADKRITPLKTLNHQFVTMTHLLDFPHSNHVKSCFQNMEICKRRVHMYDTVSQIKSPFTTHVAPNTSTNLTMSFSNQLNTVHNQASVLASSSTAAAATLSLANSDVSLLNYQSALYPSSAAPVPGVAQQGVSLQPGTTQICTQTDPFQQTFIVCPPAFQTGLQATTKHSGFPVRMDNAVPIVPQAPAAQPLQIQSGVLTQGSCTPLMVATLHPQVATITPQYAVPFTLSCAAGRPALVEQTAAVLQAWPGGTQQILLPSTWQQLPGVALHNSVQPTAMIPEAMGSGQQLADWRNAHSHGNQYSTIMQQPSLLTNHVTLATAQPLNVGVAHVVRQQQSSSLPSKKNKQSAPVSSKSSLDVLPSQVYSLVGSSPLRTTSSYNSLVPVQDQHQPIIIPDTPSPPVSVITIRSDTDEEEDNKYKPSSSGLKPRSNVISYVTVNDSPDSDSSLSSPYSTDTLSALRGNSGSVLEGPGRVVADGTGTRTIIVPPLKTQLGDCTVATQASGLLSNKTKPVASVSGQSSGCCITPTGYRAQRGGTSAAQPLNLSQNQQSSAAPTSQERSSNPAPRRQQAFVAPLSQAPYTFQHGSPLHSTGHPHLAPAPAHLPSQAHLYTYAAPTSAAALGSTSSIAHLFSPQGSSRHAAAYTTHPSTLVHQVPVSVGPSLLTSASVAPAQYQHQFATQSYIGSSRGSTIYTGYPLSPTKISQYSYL
Signal transducer and activator of transcription 3 (Homo sapiens), sequence (P40763 whole entry): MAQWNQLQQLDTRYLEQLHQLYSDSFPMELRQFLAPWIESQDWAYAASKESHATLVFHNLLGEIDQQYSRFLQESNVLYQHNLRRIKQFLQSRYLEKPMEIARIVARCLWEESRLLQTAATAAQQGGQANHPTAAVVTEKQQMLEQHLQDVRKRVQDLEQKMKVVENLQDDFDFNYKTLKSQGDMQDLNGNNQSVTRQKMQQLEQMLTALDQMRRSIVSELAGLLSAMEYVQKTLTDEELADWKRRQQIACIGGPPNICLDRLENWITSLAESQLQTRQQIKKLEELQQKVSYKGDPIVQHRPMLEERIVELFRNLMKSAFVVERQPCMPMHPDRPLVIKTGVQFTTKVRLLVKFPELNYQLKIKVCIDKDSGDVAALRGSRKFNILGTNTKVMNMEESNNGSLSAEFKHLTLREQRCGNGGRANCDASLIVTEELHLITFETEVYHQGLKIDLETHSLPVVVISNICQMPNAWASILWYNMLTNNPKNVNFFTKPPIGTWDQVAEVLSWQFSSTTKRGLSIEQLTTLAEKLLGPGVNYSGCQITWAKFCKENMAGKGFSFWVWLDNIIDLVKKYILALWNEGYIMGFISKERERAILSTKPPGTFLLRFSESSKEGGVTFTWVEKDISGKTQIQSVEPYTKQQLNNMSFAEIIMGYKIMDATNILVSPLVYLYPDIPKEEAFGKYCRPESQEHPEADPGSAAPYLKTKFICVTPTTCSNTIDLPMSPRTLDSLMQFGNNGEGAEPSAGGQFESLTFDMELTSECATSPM
Serine/threonine-protein kinase pim-1 (Homo sapiens), sequence (P11309 whole entry, looked up): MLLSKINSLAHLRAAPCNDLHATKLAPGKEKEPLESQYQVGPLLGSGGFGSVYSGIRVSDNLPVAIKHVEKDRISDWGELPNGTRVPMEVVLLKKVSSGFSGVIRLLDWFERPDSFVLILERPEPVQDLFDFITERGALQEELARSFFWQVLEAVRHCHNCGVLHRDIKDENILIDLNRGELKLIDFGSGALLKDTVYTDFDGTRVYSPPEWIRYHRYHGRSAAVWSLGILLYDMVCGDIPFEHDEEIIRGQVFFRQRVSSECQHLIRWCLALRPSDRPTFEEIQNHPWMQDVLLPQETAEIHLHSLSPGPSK
Aurora kinase B (Homo sapiens), sequence (Q96GD4 whole entry): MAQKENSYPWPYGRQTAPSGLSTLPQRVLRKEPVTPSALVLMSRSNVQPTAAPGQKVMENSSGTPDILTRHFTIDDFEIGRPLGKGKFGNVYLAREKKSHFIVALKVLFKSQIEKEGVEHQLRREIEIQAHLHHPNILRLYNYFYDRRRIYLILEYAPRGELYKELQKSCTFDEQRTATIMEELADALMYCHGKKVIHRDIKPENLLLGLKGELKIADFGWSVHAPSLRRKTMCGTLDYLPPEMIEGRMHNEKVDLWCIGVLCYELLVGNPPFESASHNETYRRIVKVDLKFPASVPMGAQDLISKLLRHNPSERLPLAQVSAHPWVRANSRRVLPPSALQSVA
Glycogen synthase kinase-3 beta (Homo sapiens), sequence (P49841 whole entry, looked up): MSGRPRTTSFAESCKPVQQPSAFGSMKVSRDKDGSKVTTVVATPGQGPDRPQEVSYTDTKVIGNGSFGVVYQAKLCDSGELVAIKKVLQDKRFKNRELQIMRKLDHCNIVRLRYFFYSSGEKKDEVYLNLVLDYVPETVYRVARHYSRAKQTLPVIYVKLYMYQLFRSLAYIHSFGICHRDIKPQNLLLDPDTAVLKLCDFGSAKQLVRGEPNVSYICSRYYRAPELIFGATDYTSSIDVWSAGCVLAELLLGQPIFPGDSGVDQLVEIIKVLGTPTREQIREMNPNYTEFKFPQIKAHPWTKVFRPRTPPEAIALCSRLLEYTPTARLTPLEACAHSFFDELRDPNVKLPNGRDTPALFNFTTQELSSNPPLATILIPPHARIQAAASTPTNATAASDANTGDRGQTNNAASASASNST
Dual specificity tyrosine-phosphorylation-regulated kinase 2 (Homo sapiens), sequence (Q92630 whole entry): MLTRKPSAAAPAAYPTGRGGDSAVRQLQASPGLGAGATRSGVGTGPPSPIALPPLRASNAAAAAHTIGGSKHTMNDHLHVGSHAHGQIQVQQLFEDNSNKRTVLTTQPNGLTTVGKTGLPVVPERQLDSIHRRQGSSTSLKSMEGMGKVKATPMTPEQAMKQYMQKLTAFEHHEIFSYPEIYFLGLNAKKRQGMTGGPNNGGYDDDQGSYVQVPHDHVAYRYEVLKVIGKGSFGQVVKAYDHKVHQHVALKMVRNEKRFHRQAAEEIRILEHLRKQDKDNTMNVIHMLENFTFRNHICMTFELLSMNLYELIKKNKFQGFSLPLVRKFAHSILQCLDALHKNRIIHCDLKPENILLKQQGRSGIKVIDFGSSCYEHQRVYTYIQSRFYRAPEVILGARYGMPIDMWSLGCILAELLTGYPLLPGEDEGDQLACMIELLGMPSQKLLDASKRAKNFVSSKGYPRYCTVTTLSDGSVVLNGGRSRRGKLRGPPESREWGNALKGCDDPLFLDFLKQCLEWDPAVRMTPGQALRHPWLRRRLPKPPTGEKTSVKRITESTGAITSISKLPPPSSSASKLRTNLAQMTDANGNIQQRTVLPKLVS
CDC7/DBF4 (Cell division cycle 7-related protein kinase/Activator of S phase kinase) (Homo sapiens), sequence (O00311 whole entry, looked up): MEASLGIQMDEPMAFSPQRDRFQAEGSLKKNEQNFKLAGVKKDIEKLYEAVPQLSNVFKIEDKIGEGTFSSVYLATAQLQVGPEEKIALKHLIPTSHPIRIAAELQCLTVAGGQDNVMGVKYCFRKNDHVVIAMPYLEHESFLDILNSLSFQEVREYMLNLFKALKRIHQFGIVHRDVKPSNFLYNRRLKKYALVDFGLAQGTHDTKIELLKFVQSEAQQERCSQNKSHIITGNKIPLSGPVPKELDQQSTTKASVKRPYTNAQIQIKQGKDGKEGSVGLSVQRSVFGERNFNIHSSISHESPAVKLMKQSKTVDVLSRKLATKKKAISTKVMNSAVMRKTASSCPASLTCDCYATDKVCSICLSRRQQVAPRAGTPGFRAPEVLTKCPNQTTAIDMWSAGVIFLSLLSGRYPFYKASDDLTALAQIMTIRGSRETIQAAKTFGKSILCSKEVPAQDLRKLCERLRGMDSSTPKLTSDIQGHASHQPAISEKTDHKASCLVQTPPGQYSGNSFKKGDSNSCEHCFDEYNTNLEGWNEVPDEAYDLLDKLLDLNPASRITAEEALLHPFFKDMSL
CDC7/DBF4 (Cell division cycle 7-related protein kinase/Activator of S phase kinase) (Homo sapiens), sequence (Q9UBU7 whole entry, looked up): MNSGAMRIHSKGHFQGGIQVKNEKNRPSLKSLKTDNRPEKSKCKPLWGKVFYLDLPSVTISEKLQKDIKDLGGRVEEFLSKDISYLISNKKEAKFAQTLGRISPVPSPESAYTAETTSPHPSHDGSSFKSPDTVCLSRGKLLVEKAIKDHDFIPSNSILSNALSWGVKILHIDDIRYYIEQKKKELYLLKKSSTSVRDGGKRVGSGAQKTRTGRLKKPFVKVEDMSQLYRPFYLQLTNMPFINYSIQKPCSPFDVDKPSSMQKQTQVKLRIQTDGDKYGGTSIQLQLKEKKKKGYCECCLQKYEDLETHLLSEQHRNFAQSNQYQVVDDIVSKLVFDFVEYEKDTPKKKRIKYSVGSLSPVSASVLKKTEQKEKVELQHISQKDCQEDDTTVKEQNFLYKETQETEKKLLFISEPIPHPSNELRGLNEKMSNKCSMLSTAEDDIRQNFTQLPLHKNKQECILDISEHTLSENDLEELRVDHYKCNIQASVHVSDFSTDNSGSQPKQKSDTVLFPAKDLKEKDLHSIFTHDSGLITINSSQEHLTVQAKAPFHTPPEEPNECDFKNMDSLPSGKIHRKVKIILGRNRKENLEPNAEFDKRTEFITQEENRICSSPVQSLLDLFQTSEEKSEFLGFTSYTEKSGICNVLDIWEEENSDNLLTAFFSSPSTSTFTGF

GI50 (786-0 [2]): 7.3 µM
GI50 (U-937): 7.5 µM
inhibition [4]: 4%
inhibition [5]: 0%
inhibition [6]: 11%
inhibition [7]: 4%
inhibition [8]: 2%
inhibition [9]: 9%
inhibition [10]: 0%
inhibition [11]: 5%
inhibition [12]: 0%
inhibition [13]: 6%
inhibition [14]: 6%
inhibition [15]: 0%
inhibition [18]: 64%
inhibition [19]: 0%
inhibition [20]: 12%
Structure (SMILES): Clc1ccc(N2CCN(c3ncnc4sc5c(c34)CCNC5)CC2)cc1.O=C(O)C(F)(F)F
inhibition at 30 µM (786-0 [1]): 102%
GI50 [3]: 30 µM
inhibition (Homo sapiens): 4%
Activity [16]: 72%
Activity [17]: 95%
